In brackets after ≈: the same amount, converted by molar mass.
How the values were obtained:
Escherichia coli = experiment: In vitro antibacterial activity of compound against Escherichia coli SKF 12140; type: functional
Klebsiella pneumoniae = experiment: In vitro antibacterial activity of compound against Klebsiella pneumoniae ISM; type: functional
[1] = tested on: Mycobacterium scrofulaceum; experiment: In vitro activity of compound against slowly growing Mycobacterium scrofulaceum 1292; type: functional
Summary of the method: (§1)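 Medium was Middlebrook 7H10 agar with 2% glycerol and 10% OADC. Organisms from Loevenstein-Jensen slants were grown in 7H9 broth with 0.5% Tween and 10% OADC, adjusted to McFarland no. 1, and spotted with a multipoint inoculator. Sealed plates were incubated at 22, 30 or 37 °C for 4-20 days depending on strain.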

[2] = tested on: Mycobacterium scrofulaceum; experiment: In vitro activity of compound against slowly growing Mycobacterium scrofulaceum 1293; type: functional; summary of the method: as §1
[3] = tested on: Mycobacterium scrofulaceum; experiment: In vitro activity of compound against slowly growing Mycobacterium scrofulaceum 1297; type: functional; summary of the method: as §1
[4] = tested on: Mycobacterium scrofulaceum; experiment: In vitro activity of compound against slowly growing Mycobacterium scrofulaceum 1301; type: functional; summary of the method: as §1
[5] = tested on: Mycolicibacterium smegmatis; experiment: In vitro activity of compound against rapidly growing Mycobacterium smegmatis 139; type: functional; summary of the method: as §1
[6] = tested on: Mycolicibacterium smegmatis; experiment: In vitro activity of compound against rapidly growing Mycobacterium smegmatis 1442; type: functional; summary of the method: as §1
[7] = tested on: Mycolicibacterium smegmatis; experiment: In vitro activity of compound against rapidly growing Mycobacterium smegmatis 31; type: functional; summary of the method: as §1
Mycobacterium xenopi [8] = experiment: In vitro activity compound against slowly growing Mycobacterium xenopi 1446; type: functional; summary of the method: as §1
Mycobacterium xenopi [9] = experiment: In vitro activity of compound against slowly growing Mycobacterium xenopi 554; type: functional; summary of the method: as §1
Mycobacterium xenopi [10] = experiment: In vitro activity of compound against slowl growingy Mycobacterium xenopi 555; type: functional; summary of the method: as §1
Mycolicibacterium phlei [11] = experiment: In vitro activity of compound against rapidly growing Mycobacterium phlei 141; type: functional; summary of the method: as §1
Mycolicibacterium phlei [12] = experiment: In vitro activity of compound against rapidly growing Mycobacterium phlei 1283; type: functional; summary of the method: as §1
Mycolicibacterium phlei [13] = experiment: In vitro activity of compound against rapidly growing Mycobacterium phlei 1289; type: functional; summary of the method: as §1
Mycobacterium kansasii [14] = experiment: In vitro activity compound against slowly growing Mycobacterium kansasii 1298; type: functional; summary of the method: as §1
Mycobacterium kansasii [15] = experiment: In vitro activity of compound against slowly growing Mycobacterium kansasii 1299; type: functional; summary of the method: as §1
Mycobacterium marinum [16] = experiment: In vitro activity of compound against slowly growing Mycobacterium marinum 1388; type: functional; summary of the method: as §1
Mycobacterium marinum [17] = experiment: In vitro activity of compound against slowly growing Mycobacterium marinum 1390; type: functional; summary of the method: as §1
Mycobacterium marinum [18] = experiment: In vitro activity of compound against slowly growing Mycobacterium marinum 1391; type: functional; summary of the method: as §1
[19] = tested on: Mycolicibacterium fortuitum; experiment: In vitro activity of compound against rapidly growing Mycobacterium fortuitum 114; type: functional; summary of the method: as §1
[20] = tested on: Mycolicibacterium fortuitum; experiment: In vitro activity of compound against rapidly growing Mycobacterium fortuitum 1285; type: functional; summary of the method: as §1
[21] = tested on: Mycolicibacterium fortuitum; experiment: In vitro activity of compound against rapidly growing Mycobacterium fortuitum 1287; type: functional; summary of the method: as §1
[22] = tested on: Mycolicibacterium fortuitum; experiment: In vitro activity compound against rapidly growing Mycobacterium fortuitum 1302; type: functional; summary of the method: as §1
[23] = tested on: Mycolicibacterium fortuitum; experiment: In vitro activity of compound against rapidly growing Mycobacterium fortuitum 140; type: functional; summary of the method: as §1
[24] = tested on: Mycolicibacterium fortuitum; experiment: In vitro activity compound against rapidly growing Mycobacterium fortuitum 1440; type: functional; summary of the method: as §1
[25] = tested on: Mycolicibacterium fortuitum; experiment: In vitro activity of compound against rapidly growing Mycobacterium fortuitum 646; type: functional; summary of the method: as §1
[26] = tested on: Mycolicibacterium fortuitum; experiment: In vitro activity of compound against rapidly growing Mycobacterium fortuitum 726; type: functional; summary of the method: as §1
Mycobacterium gordonae [27] = experiment: In vitro activity of compound against slowly growing Mycobacterium gordonae 1294; type: functional; summary of the method: as §1
Mycobacterium gordonae [28] = experiment: In vitro activity of compound against slowly growing Mycobacterium gordonae 1441; type: functional; summary of the method: as §1
Mycobacterium kansasii [29] = experiment: In vitro activity compound against slowly growing Mycobacterium kansasii 1291; type: functional; summary of the method: as §1
[30] = tested on: Mycolicibacterium flavescens; experiment: In vitro activity of compound against rapidly growing Mycobacterium flavescens 1284; type: functional; summary of the method: as §1
[31] = tested on: Mycolicibacterium flavescens; experiment: In vitro activity of compound against rapidly growing Mycobacterium flavescens 1286; type: functional; summary of the method: as §1
Mycobacterium marinum [32] = experiment: In vitro activity of compound against slowly growing Mycobacterium marinum 1392; type: functional; summary of the method: as §1
Mycobacterium marinum [33] = experiment: In vitro activity of compound against slowly growing Mycobacterium marinum 1393; type: functional; summary of the method: as §1
Mycobacterium marinum [34] = experiment: In vitro activity of compound against slowly growing Mycobacterium marinum 1394; type: functional; summary of the method: as §1
Mycobacterium marinum [35] = experiment: In vitro activity of compound against slowly growing Mycobacterium marinum 1447; type: functional; summary of the method: as §1
Mycobacterium avium [36] = experiment: 50% inhibition of the 20 Mycobacterium (MAC) avium complex clinical isolates; type: functional
Summary of the method: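 Agar-dilution MICs, 2-fold dilutions over 128-0.0001 μg/mL, on Middlebrook 7H10 agar with 2% glycerol and 10% OADC. Organisms from Loevenstein-Jensen slants were grown in 7H9 broth with 0.5% Tween and 10% OADC, adjusted to McFarland no. 1, and spotted with a multipoint inoculator. Plates were sealed and incubated at 22, 30 or 37 °C for 4-20 days depending on strain.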

Neisseria gonorrhoeae = experiment: In vitro antibacterial activity of compound against Neisseria gonorrhoeae ISM 68/126; type: functional
Pseudomonas aeruginosa = experiment: In vitro antibacterial activity of compound against Pseudomonas aeruginosa ATCC 10145; type: functional
Summary of the method: (§2)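 Twofold microdilution MIC in Iso-Sensitest broth over 128-0.0001 µg/mL. Inoculum was 10^4 cfu/mL, with incubation at 37 °C for 18-24 h.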

Proteus vulgaris = experiment: In vitro antibacterial activity of compound against Proteus vulgaris X19H ATCC 881; type: functional
[37] = tested on: Staphylococcus epidermidis; experiment: In vitro antibacterial activity of compound against Staphylococcus epidermidis ATCC 12228; type: functional; summary of the method: as §2
Streptococcus pyogenes [38] = experiment: Inhibitory concentration of compound against Streptococcus pyogenus septicemia in the mouse, administarted in OS route; type: functional
Summary of the method: (§3)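 Male and female CD1 mice (18-22 g) were infected ip with S. pyogenes C203, with the challenge set so untreated mice died within 48 h. Groups of five received a single treatment immediately after infection. ED50 was calculated from the percentage surviving at each dose on day 10.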

Streptococcus pyogenes [39] = experiment: Inhibitory concentration of compound against Streptococcus pyogenus septicemia in the mouse, administarted in subcutaneous route; type: functional; details: sc; summary of the method: as §3
Streptococcus pyogenes [40] = experiment: Minimum inhibitory concentration of compound against Streptococcus pyogenus septicemia in the mouse; type: functional
Streptococcus pyogenes [41] = experiment: In vitro antibacterial activity of compound against Streptococcus pyogenes C 203 SKF 13400; type: functional
Summary of the method: (§4)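 Streptococcal MICs were run by twofold microdilution in Todd-Hewitt broth over 128-0.0001 µg/mL. Inoculum was 10^4 cfu/mL, with incubation at 37 °C for 18-24 h.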

Staphylococcus aureus = experiment: In vitro antibacterial activity of compound against Staphylococcus aureus Tour L 165; type: functional; summary of the method: as §2
Streptococcus pneumoniae = experiment: In vitro antibacterial activity of compound against Streptococcus pneumoniae UC 41; type: functional; summary of the method: as §4
Enterococcus faecalis = experiment: In vitro antibacterial activity of compound against Streptococcus faecalis ATCC 7080.; type: functional; summary of the method: as §2
[42] = tested on: Mycolicibacterium fortuitum; experiment: In vitro activity of compound against rapidly growing Mycobacterium fortuitum 645; type: functional; summary of the method: as §1
Haemophilus influenzae = experiment: In vitro antibacterial activity of compound against Haemophilus influenzae ATCC 19418; type: functional
Mycobacterium xenopi [43] = experiment: In vitro activity of compound against slowly growing Mycobacterium xenopi 556; type: functional; summary of the method: as §1
Mycobacterium avium [44] = experiment: 90% inhibition of the 20 Mycobacterium avium complex (MAC) clinical isolates
Mycobacteroides chelonae = experiment: In vitro activity of compound against rapidly growing Mycobacterium chelonae 1443
Mycobacterium avium [45] = experiment: Minimum inhibitory concentration of compound against 20 Mycobacterium avium complex (MAC) clinical isolates

Work on `CCN(CC)c1nc2c(s1)c1c(O)c3c(O)c(C)c4c(c32)C(=O)C(C)(O/C=C/C(OC)C(C)C(OC(C)=O)C(C)C(O)C(C)C(O)C(C)/C=C/C=C(/C)C(=O)N1)O4` (stereo not given) yielded an MIC (Escherichia coli) of 32 µg/mL (≈ 39.5 µM), an MIC (Klebsiella pneumoniae) of 32 µg/mL (≈ 39.5 µM) and an MIC [1] of 0.032 µg/mL (≈ 0.0395 µM). For the same molecule, the MIC [2] was 0.125 µg/mL (≈ 0.154 µM), the MIC [3] was 0.063 µg/mL (≈ 0.0778 µM) and the MIC [4] was 2 µg/mL (≈ 2.47 µM). For the same molecule, the MIC [5] was 8 µg/mL (≈ 9.88 µM), the MIC [6] was 8 µg/mL (≈ 9.88 µM) and the MIC [7] was 8 µg/mL (≈ 9.88 µM). It also gave an MIC (Mycobacterium xenopi [8]) of 4 µg/mL (≈ 4.94 µM), an MIC (Mycobacterium xenopi [9]) of 2 µg/mL (≈ 2.47 µM) and an MIC (Mycobacterium xenopi [10]) of 4 µg/mL (≈ 4.94 µM). For the same molecule, the MIC (Mycolicibacterium phlei [11]) was 0.032 µg/mL (≈ 0.0395 µM), the MIC (Mycolicibacterium phlei [12]) was 0.125 µg/mL (≈ 0.154 µM) and the MIC (Mycolicibacterium phlei [13]) was 2 µg/mL (≈ 2.47 µM). The MIC (Mycobacterium kansasii [14]) was 0.25 µg/mL (≈ 0.309 µM), the MIC (Mycobacterium kansasii [15]) was 2 µg/mL (≈ 2.47 µM) and the MIC (Mycobacterium marinum [16]) was 2 µg/mL (≈ 2.47 µM). It also gave an MIC (Mycobacterium marinum [17]) of 4 µg/mL (≈ 4.94 µM), an MIC (Mycobacterium marinum [18]) of 1 µg/mL (≈ 1.23 µM) and an MIC [19] of 16 µg/mL (≈ 19.8 µM). For the same molecule, the MIC [20] was 16 µg/mL (≈ 19.8 µM), the MIC [21] was 2 µg/mL (≈ 2.47 µM) and the MIC [22] was 2 µg/mL (≈ 2.47 µM). It also gave an MIC [23] of 16 µg/mL (≈ 19.8 µM), an MIC [24] of 16 µg/mL (≈ 19.8 µM) and an MIC [25] of 32 µg/mL (≈ 39.5 µM). For the same molecule, the MIC [26] was 32 µg/mL (≈ 39.5 µM), the MIC (Mycobacterium gordonae [27]) was 0.5 µg/mL (≈ 0.617 µM) and the MIC (Mycobacterium gordonae [28]) was 2 µg/mL (≈ 2.47 µM). It also gave an MIC (Mycobacterium kansasii [29]) of 2 µg/mL (≈ 2.47 µM), an MIC [30] of 32 µg/mL (≈ 39.5 µM) and an MIC [31] of 0.25 µg/mL (≈ 0.309 µM). For the same molecule, the MIC (Mycobacterium marinum [32]) was 1 µg/mL (≈ 1.23 µM), the MIC (Mycobacterium marinum [33]) was 1 µg/mL (≈ 1.23 µM) and the MIC (Mycobacterium marinum [34]) was 1 µg/mL (≈ 1.23 µM). It also gave an MIC (Mycobacterium marinum [35]) of 1 µg/mL (≈ 1.23 µM), an MIC50 (Mycobacterium avium [36]) of 2 µg/mL (≈ 2.47 µM) and an MIC (Neisseria gonorrhoeae) of 0.5 µg/mL (≈ 0.617 µM). For the same molecule, the MIC (Pseudomonas aeruginosa) was 8 µg/mL (≈ 9.88 µM), the MIC (Proteus vulgaris) was 32 µg/mL (≈ 39.5 µM) and the MIC [37] was 0.063 µg/mL (≈ 0.0778 µM). For the same molecule, the ED50 (Streptococcus pyogenes [38]) was 1.23 mg/kg, the ED50 (Streptococcus pyogenes [39]) was 1.62 mg/kg and the MIC (Streptococcus pyogenes [40]) was 0.135 µg/mL (≈ 0.167 µM). The MIC (Streptococcus pyogenes [41]) was 0.125 µg/mL (≈ 0.154 µM), the MIC (Staphylococcus aureus) was 0.125 µg/mL (≈ 0.154 µM) and the MIC (Streptococcus pneumoniae) was 0.063 µg/mL (≈ 0.0778 µM). It also gave an MIC (Enterococcus faecalis) of 2 µg/mL (≈ 2.47 µM), an MIC [42] of 2 µg/mL (≈ 2.47 µM) and an MIC (Haemophilus influenzae) of 0.5 µg/mL (≈ 0.617 µM). For the same molecule, the MIC (Mycobacterium xenopi [43]) was 4 µg/mL (≈ 4.94 µM), the MIC90 (Mycobacterium avium [44]) was 2 µg/mL (≈ 2.47 µM) and the MIC (Mycobacteroides chelonae) was greater than 128 µg/mL. For the same molecule, the MIC (Mycobacterium avium [45]) was 0.5 µg/mL (≈ 0.617 µM).
